Measured values as given in ChEMBL document CHEMBL1926661, “The arginine mimicking β-amino acid β³hPhe(3-H₂N-CH₂) as S1 ligand in cyclotheonamide-based β-tryptase inhibitors” (Bioorg Med Chem, 2011).

Experiments:
[1] = Inhibition of human mast cell tryptase-beta using chromogenic substrate
Kallikrein-1 = Kallikrein-1 (Homo sapiens, UniProt P06870); assay: Inhibition of tissue kallikrein
[2] = Metabolic stability in human serum assessed as compound remaining at 200 uM after 48 hrs by RP-HPLC analysis; format: ADME, cell-free; details: read-out: Stability
How it was run: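 Compound at 200 μM incubated in undiluted human plasma or human serum at 37 °C for up to 48 h. At time points, samples were acidified with an equal volume of 0.1% TFA and centrifuged at 8000 × g for 10 min. Supernatants were analysed by C18 RP-HPLC using a linear H₂O/MeCN (0.1% TFA) gradient over 200 min to quantify remaining intact inhibitor.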

[3] = Inhibition of trypsin
Prothrombin = Prothrombin (Homo sapiens, UniProt P00734); assay: Inhibition of thrombin
Coagulation factor X = Coagulation factor X (Homo sapiens, UniProt P00742); assay: Inhibition of factor 10a
Homo sapiens = species: Homo sapiens; assay: Selectivity ratio of Ki for Trypsin to Ki for human beta-tryptase
Plasma kallikrein = Plasma kallikrein (Homo sapiens, UniProt P03952); assay: Inhibition of plasma kallikrein
[4] = Inhibition of human beta-tryptase
[5] = Inhibition of beta-tryptase

Plasma kallikrein, sequence (P03952 20-390 limits assumed): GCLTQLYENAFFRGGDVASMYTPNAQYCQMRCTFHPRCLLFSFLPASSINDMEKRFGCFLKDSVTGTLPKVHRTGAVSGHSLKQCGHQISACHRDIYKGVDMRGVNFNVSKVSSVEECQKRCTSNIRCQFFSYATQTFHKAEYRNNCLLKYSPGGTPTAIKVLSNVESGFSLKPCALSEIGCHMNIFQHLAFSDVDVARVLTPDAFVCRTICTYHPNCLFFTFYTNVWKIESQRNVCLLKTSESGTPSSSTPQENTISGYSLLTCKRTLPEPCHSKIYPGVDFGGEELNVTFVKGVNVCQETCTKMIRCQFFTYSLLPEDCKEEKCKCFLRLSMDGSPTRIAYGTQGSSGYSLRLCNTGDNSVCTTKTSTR
Plasma kallikrein, sequence (P03952 391-638 limits assumed): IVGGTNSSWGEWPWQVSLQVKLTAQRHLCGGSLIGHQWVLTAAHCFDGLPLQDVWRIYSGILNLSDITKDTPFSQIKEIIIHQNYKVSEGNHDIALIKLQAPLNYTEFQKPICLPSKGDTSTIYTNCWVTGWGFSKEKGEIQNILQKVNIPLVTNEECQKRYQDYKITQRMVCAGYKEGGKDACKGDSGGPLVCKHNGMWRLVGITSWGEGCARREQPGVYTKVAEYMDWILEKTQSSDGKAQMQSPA
Kallikrein-1, sequence (P06870 whole entry): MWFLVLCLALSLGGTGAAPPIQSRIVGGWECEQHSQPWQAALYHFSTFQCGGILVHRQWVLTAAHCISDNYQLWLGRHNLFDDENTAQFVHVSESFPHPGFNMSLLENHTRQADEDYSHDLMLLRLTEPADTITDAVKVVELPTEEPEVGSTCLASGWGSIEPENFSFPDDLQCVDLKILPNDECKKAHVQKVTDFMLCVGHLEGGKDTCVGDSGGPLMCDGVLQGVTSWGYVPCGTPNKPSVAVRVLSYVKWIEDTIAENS
Coagulation factor X, sequence (P00742 41-179 limits assumed): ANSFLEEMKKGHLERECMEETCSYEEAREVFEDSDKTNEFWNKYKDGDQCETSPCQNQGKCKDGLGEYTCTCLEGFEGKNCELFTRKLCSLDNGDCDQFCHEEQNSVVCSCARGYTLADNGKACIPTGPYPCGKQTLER
Coagulation factor X, sequence (P00742 235-488 limits assumed): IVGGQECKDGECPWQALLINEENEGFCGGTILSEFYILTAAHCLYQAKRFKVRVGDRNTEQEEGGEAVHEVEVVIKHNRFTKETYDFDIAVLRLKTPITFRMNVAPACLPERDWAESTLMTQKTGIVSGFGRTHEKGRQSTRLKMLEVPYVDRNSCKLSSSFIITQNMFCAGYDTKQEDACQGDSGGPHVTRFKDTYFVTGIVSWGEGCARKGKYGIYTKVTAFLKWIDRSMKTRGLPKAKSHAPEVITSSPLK

Compound | Ki (Kallikrein-1) | remaining at 48 h, 200 µM [2] | Ki [3] | Ki (Prothrombin) | Ki (Coagulation factor X) | Ratio Ki (Homo sapiens) | Ki (Plasma kallikrein) | Ki [4] | Ki [5] | Ki [1]
CC[C@H](C)[C@H]1NC(=O)C[C@H](CCCNC(=N)N)NC(=O)[C@@H]2CCCN2C(=O)[C@@H](NC(=O)CCCCCN)CNC(=O)/C=C/[C@H](Cc2ccc(O)cc2)NC1=O |  |  | 10 µM |  |  | 1400 |  | 0.007 µM |  | 
CC[C@H](C)[C@H]1NC(=O)C[C@H](CCCCN)NC(=O)[C@@H]2CCCN2C(=O)[C@@H](NC(C)=O)CNC(=O)/C=C/[C@H](Cc2ccc(O)cc2)NC1=O |  |  | 230 µM |  |  | 0.6 |  | 380 µM |  | 
CC[C@H](C)[C@H]1NC(=O)C[C@H](CCCNC(=N)N)NC(=O)[C@@H]2CCCN2C(=O)[C@@H](NC(C)=O)CNC(=O)/C=C/[C@H](Cc2ccc(O)cc2)NC1=O |  |  | 30 µM |  |  | 0.8 |  | 40 µM |  | 

More lines, main results first:

Ki (Kallikrein-1) | remaining at 48 h, 200 µM [2] | Ki [3] | Ki (Prothrombin) | Ki (Coagulation factor X) | Ratio Ki (Homo sapiens) | Ki (Plasma kallikrein) | Ki [4] | Ki [5] | Compound | Ki [1]
1800 µM | 95% | 100 µM | 680 µM | 310 µM | 170 | 3300 µM |  |  | CC[C@H](C)[C@H]1NC(=O)C[C@H](Cc2cccc(CN)c2)NC(=O)[C@@H]2CCCN2C(=O)[C@@H](NC(C)=O)CNC(=O)/C=C/[C@H](Cc2ccc(O)cc2)NC1=O | 0.6 µM
1300 µM | 81% | 50 µM | 330 µM | 360 µM | 2000 | 2000 µM |  |  | CC[C@H](C)[C@H]1NC(=O)C[C@H](Cc2cccc(CN)c2)NC(=O)[C@@H]2CCCN2C(=O)[C@@H](NC(=O)CCCCCN)CNC(=O)/C=C/[C@H](Cc2ccc(O)cc2)NC1=O | 0.025 µM
 |  | 400 µM |  |  |  |  |  | 14 µM | COC(=O)C(Cc1cccc(CN)c1)NC(C)=O (racemic) | 
